Measured values collected from several papers.
Each line is one published result; the experiments were not run side by side.
Target: Ephrin type-A receptor 3 (EPHA3, Homo sapiens, UniProt P29320)
Sequence (P29320 21-983, as in one of the studies): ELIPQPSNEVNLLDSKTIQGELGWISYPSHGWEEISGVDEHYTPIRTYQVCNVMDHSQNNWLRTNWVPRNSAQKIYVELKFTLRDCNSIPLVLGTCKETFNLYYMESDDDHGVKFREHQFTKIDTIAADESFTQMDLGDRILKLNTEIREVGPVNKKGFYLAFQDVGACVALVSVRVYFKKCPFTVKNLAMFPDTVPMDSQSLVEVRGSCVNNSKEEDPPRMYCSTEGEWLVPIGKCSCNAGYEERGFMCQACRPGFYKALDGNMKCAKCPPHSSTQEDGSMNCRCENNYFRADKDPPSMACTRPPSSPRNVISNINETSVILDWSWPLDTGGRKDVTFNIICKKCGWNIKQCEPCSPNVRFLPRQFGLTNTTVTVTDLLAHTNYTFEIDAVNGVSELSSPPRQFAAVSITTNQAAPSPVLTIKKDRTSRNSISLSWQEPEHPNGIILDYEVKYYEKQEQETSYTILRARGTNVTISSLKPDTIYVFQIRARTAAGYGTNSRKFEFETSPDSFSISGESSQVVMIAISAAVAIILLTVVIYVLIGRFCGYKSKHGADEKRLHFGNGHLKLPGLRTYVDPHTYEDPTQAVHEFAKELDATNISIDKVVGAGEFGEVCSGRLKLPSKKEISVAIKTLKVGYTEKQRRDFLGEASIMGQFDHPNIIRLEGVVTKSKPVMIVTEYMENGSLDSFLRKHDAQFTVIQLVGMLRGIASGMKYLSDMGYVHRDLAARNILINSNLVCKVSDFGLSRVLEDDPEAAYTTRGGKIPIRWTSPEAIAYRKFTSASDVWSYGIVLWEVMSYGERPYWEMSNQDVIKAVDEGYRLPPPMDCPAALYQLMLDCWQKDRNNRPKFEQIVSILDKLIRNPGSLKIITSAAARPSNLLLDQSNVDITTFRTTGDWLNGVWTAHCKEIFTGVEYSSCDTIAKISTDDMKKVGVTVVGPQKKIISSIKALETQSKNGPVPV

c1cnn2ncc(-c3ccnc(N4CCC45COC5)n3)c2c1 — remaining binding (binding; 1 µM): 68%
COc1cnc(Nc2cccc(S(N)(=O)=O)c2)nc1N1CCN(c2ccccc2)C(=O)C1 — remaining binding (binding; competition with immobilised ligand; 1 µM): 98%
CCN1CCN(Cc2ccc(C(=O)Nc3ccc(C)c(Oc4ccc5c(c4)CC(=O)N5)c3)cc2C(F)(F)F)CC1 — remaining binding (binding; competition with immobilised ligand; 1 µM): 76%
CN(C)c1nccc(-c2cnc3ncccn23)n1 — remaining binding (binding; 1 µM): 100%
Cc1cc(NC(=O)c2cccc(S(F)(F)(F)(F)F)c2)cc(-n2ccn3nc(-c4cccnc4)cc23)c1 — remaining binding (cell-free assay; competition with immobilised ligand; 1 µM): 100%
Nc1ncc2c(n1)-c1c([nH]c3ccc(C#CC4CC4)cc13)CCCC2 — remaining binding (binding; competition with immobilised ligand; 1 µM): 100%
CCS(=O)(=O)c1cc2cc(C[C@](O)(CC(C)(C)c3ccc(F)cc3C(N)=O)C(F)(F)F)[nH]c2cn1 — remaining binding (cell-free assay; competition with immobilised ligand; 1 µM): 95%
C[C@H]1CCN(c2nccc(-c3cnn4ncccc34)n2)C1 — remaining binding (binding; 1 µM): 100%
C[C@H](NC(=O)c1cnc2n1[C@](C)(Cc1ccc(C#N)cc1)C(=O)N2c1cc(Cl)c(F)c(Cl)c1)C(=O)NC1(c2ccccn2)CC1 — remaining binding (cell-free assay; competition with immobilised ligand; 1 µM): 88%
O=C(NCCCN1CCOCC1)c1ccc(Nc2ncc(Cl)c(-c3ccc(Cl)s3)n2)cc1 — remaining binding (binding; competition with immobilised ligand; 1 µM): 63%
C[C@H](c1ccnc(Nc2nc3ccc(-c4cc(N(C)C)ncn4)cc3[nH]2)c1)N1CCN(C(=O)CC(F)(F)F)CC1 — remaining binding (cell-free assay; competition with immobilised ligand; 0.1 µM): 100%
O=C(c1ccc(Nc2ncc(Cl)c(-c3cc4ccccc4s3)n2)cc1)N1CCC(N2CCCC2)CC1 — remaining binding (binding; competition with immobilised ligand; 1 µM): 84%
C=CC(=O)N1CCC(C(=O)NCC(=O)N2CCN(c3nc(-c4cnc(N)nc4C(F)F)nc(N4CCOCC4)n3)CC2)CC1 — remaining binding (binding; competition with immobilised ligand; 1 µM): 90%
C[C@H](c1cccc(C#N)c1)n1cc(Cl)cc(C(N)=O)c1=N — remaining binding (cell-free assay; competition with immobilised ligand; 1 µM): 100%
F[C@@H]1CCN(c2nccc(-c3cnn4ncccc34)n2)C1 — remaining binding (binding; 1 µM): 90%
Cc1nc(C2CCN(C(=O)c3ccc(OC(F)(F)F)cc3N)CC2)c2ncc(N3CCN(C)CC3)cc2n1 — remaining binding (cell-free assay; competition with immobilised ligand; 1 µM): 92%
N[C@H]1CCN(c2nccc(-c3cnn4ncccc34)n2)C1 — remaining binding (binding; 1 µM): 98%
O=C(c1ccc(Nc2ncc(Cl)c(-c3ccc(Cl)s3)n2)cc1)N1CCC(N2CCCC2)CC1 — remaining binding (binding; competition with immobilised ligand; 1 µM): 68%
CN(C)c1ncc(F)c(-c2cnn3ncccc23)n1 — remaining binding (binding; 1 µM): 100%
O=C(NCC1CCOCC1)c1n[nH]cc1NC(=O)c1c(F)cccc1F — remaining binding (binding; competition with immobilised ligand; 1 µM): 82%
